# Laboratory results: paper PMC11223518 (Science signaling, 2024)
# B1: brain-derived neurotrophic factor (protein, UniProt P23560 19-247, looked up)
# Neurotrophic factor BDNF …: APMKEANIRGQGGLAYPGVRTHGTLESVNGPKAGSRGLTSLADTFEHVIEELLDEDQKVRPNEENNKDADLYTSRVMLSSQVPLEPPLLFLLEEYKNYLDAANMSMRVRRHSDPARRGELSVCDSISEWVTAADKKTAVDMSGGTVTVLEKVPVSKGQLKQYFYETKCNPMGYTKEGCRGIDKRHWNSQCRTTQSYVRALTMDSKKRIGWRFIRIDTSCVCTLTIKRGR
# B2: PDGF: recombinant platelet-derived growth factor (protein, UniProt P01127 82-190, looked up)
# Platelet-derived growth …: SLGSLTIAEPAMIAECKTRTEVFEISRRLIDRTNANFLVWPPCVEVQRCSGCCNNRNVQCRPTQVQLRPVQVRKIEIVRKKPIFKKATVTLEDHLACKCETVAAARPVT
# Tests used:
# TrkB signaling = conditions: cited from earlier work
# [1] = system: Akt, GSK3α/β, S6K, S6 phosphorylation in primary murine hippocampal neurons; format: cell-based, mouse; conditions: K252a 200 nM or LY294002 1 μM for 1 hour, then Syn3 0.2 μM, BDNF 25 ng/mL 20 min; n = 5
# [2] = system: primary murine hippocampal neurons; assay: PSD-95 puncta formation in vitro; format: cell-based, mouse; conditions: for effect of inhibitor on the effects of Syn3 (PSD-95 puncta): K252a 200 nM or LY294002 1 μM for 1 hour; for effect of inhibitor on the effects of Syn3 (PSD-95 puncta) / BDNF+Syn3–induced PSD-95 puncta formation with inhibitor: then Syn3 0.2 μM, BDNF 25 ng/mL 24 hours; for BDNF+Syn3–induced PSD-95 puncta formation with inhibitor: K252a 200 nM or LY294002 1 μM, n = 20 neurons
# Procedure, shortened: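 Primary murine hippocampal neurons were pretreated with test compound (0.2 µM) for 20 min, some first with K252a (200 nM) or LY294002 (1 µM) for 1 hour, then given BDNF for 24 hours. Cells were fixed in 4% paraformaldehyde for 15 min and blocked in 0.3% Triton X-100/5% goat serum. Primary antibody ran overnight at 4°C, secondary 2 hours at room temperature. Puncta were counted per 10-µm second-order dendrite 35–45 µm from the soma.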
# [3] = system: primary murine hippocampal neurons; assay: Synaptic density; format: cell-based, mouse; conditions: K252a 200 nM or LY294002 1 μM, Syn3 0.2 μM, BDNF 25 ng/mL 24 hours; n = 20 neurons
# [4] = system: primary murine hippocampal neurons; assay: Dendritic spine density; format: cell-based, mouse; conditions: K252a 200 nM or LY294002 1 μM, Syn3 0.2 μM, BDNF 25 ng/mL 24 hours; n = 15 neurons
# [5] = system: C57BL/6J mice, corticosterone model of depression; assay: Tail suspension test, corticosterone model; format: in vivo, mouse; conditions: corticosterone 20 mg/kg s.c. daily for 21 days
# Procedure, shortened: (§1)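 C57BL/6J mice, 4–5 weeks old, equal numbers male and female. Corticosterone emulsified in propylene glycol given s.c. daily between 10:00 and 12:00 for 21 days; controls got vehicle. Test compound then given i.p. (1 or 10 mg/kg; in one series 1 mg/kg with testing 12 hours later, n = 9 per group). Mice acclimated to the testing room for 30 min.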
# [6] = system: C57BL/6J mice, corticosterone model of depression; assay: Forced swim test, corticosterone model; format: in vivo, mouse; conditions: corticosterone 20 mg/kg s.c. daily for 21 days
# Procedure, shortened: as §1
# [7] = system: C57BL/6J mice, corticosterone model of depression; assay: Sucrose preference test, corticosterone model; format: in vivo, mouse; conditions: corticosterone 20 mg/kg s.c. daily for 21 days
# Procedure, shortened: as §1
# [8] = system: autophagy, BDNF-mTOR signaling pathway; conditions: through the BDNF-mTOR signaling pathway; cited from earlier work
# [9] = system: patients with conventional, treatment-resistant depression; conditions: single infusion of sub-anesthetic dose; cited from earlier work
# [10] = system: insulin receptor signaling; assay: Insulin-induced Akt-S6K signaling in primary hippocampal neurons; format: cell-based, mouse; conditions: insulin 1 μg/mL, 20 min
# Procedure, shortened: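 Primary murine hippocampal neurons were pre-treated 20 min with test compound (0.2 µM) or vehicle, then with insulin (1 μg/mL) for 20 min. Cells were lysed in ice-cold RIPA for 30 min and centrifuged. Equal protein was run on SDS-PAGE and blotted to PVDF, blocked in 5% milk/TBS-T, then probed overnight at 4°C with primary antibodies and HRP secondaries. Data are mean ± SD.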
# [11] = system: primary murine hippocampal neurons; assay: Sholl analysis of dendritic complexity/neurite outgrowth; format: cell-based, mouse; conditions: BDNF 25 ng/mL, 24h; n = 26 neurons
# [12] = system: platelet-derived growth factor (PDGF) receptor signaling; assay: PDGF-induced Akt-S6K signaling in primary hippocampal neurons; format: cell-based, mouse; conditions: PDGF-BB 25 ng/mL, 20 min
molecule,measurement,setting,value
"O=c1cc(-c2ccccc2)oc2c(O)c(O)ccc12 [7,8-DHF, 7,8-dihydroxyflavone]",TrkB signaling and antidepressant responses,TrkB signaling,stimulates TrkB signaling and promotes rapid antidepressant responses
COC(=O)[C@@]1(O)C[C@H]2O[C@]1(C)n1c3ccccc3c3c4c(c5c6ccccc6n2c5c31)C(=O)NC4 [K252a],BDNF plus Syn3 stimulation of Akt and S6K phosphorylation with inhibitor,[1],blocked
same,effect of inhibitor on the effects of Syn3 (PSD-95 puncta),[2],blocked the effects of Syn3
same,BDNF+Syn3–induced PSD-95 puncta formation with inhibitor,[2],reversed
same,effect of Syn3 on synaptic density with inhibitor,[3],blocked the effect of Syn3 on synaptic density
same,"density of dendritic spines, BDNF + Syn3 with inhibitor",[4],reversed
O=c1cc(N2CCOCC2)oc2c(-c3ccccc3)cccc12 [LY294002],BDNF plus Syn3 stimulation of Akt and S6K phosphorylation with inhibitor,[1],blocked
same,effect of inhibitor on the effects of Syn3 (PSD-95 puncta),[2],blocked the effects of Syn3
same,BDNF+Syn3–induced PSD-95 puncta formation with inhibitor,[2],reversed
same,effect of Syn3 on synaptic density with inhibitor,[3],blocked the effect of Syn3 on synaptic density
same,"density of dendritic spines, BDNF + Syn3 with inhibitor",[4],reversed
C[C@]12C[C@H](O)[C@H]3[C@@H](CCC4=CC(=O)CC[C@@]43C)[C@@H]1CC[C@@H]2C(=O)CO [corticosterone],"immobility time (effect of inducer), tail suspension test",[5],increased immobility time
same,"immobility time (effect of inducer), forced swim test",[6],increased immobility time
same,sucrose intake (effect of inducer),[7],decreased sucrose intake
CN[C@]1(c2ccccc2Cl)CCCCC1=O [esketamine],autophagy,[8],acts to inhibit autophagy
CNC1(c2ccccc2Cl)CCCCC1=O (centres unmarked) [ketamine],antidepressant effects in patients,[9],"produces rapid antidepressant effects in patients with conventional, treatment-resistant depression"
insulin: recombinant insulin,Akt and S6K phosphorylation,[10],increased Akt and S6K phosphorylation
B1,dendritic complexity and number of neurite crossings,[11],significantly enhanced dendritic complexity and the number of neurite crossings
same,number of PSD-95 puncta,"[2]; BDNF 25 ng/mL, 24h",increased the number of PSD-95 puncta
B2,Akt and S6K phosphorylation,[12],increased Akt and S6K phosphorylation
